Measurements taken from publication PMC11677264 (Biochemistry, 2023).

Columns and labels:
[1] = target: T1, AmgK (N-acetylmuramic acid/N-acetylglucosamine kinase) (Pseudomonas aeruginosa, UniProt Q9I5U1); assay: 2D-ITC, fit to ordered-sequential rate equation; format: biochemical
How it was run: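 AmgK in the calorimeter cell (650 nM with NAM, 300 nM with NAG) with ATP at 13.5 mM. Eighteen 1 μL injections of NAM or NAG (160 mM syringe stock), ~800 μM sugar at the start of each, spaced ≥1200 s. Run ~8–10 h with stirring, in duplicate. Thermograms converted to rate versus [ATP] versus [sugar] data sets and fitted to the ordered-sequential equation.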

[2] = target: T1, AmgK (N-acetylmuramic acid/N-acetylglucosamine kinase); assay: pyruvate kinase/lactate dehydrogenase-coupled ATP-recycling assay, NADH at […] nm; format: biochemical
[3] = system: Nc1ncnc2c1ncn2[C@@H]1O[C@H](COP(=O)(O)OP(=O)(O)OP(=O)(O)O)[C@@H](O)[C@H]1O; assay: purified protein; conditions: saturating NAG 4 mM

T1 sequence (Q9I5U1 whole entry): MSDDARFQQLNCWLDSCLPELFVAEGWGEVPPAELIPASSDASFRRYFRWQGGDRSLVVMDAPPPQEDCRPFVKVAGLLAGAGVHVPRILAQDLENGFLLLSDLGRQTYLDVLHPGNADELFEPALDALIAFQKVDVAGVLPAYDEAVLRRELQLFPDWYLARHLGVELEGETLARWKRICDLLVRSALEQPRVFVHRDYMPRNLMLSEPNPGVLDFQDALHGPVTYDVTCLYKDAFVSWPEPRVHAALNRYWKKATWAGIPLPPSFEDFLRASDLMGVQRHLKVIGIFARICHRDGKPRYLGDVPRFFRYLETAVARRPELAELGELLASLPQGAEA

Nc1ncnc2c1ncn2[C@@H]1O[C@H](COP(=O)(O)OP(=O)(O)O)[C@@H](O)[C@H]1O [ADP]
Ki [1]: 694 ± 128 µM

Nc1ncnc2c1ncn2[C@@H]1O[C@H](COP(=O)(O)OP(=O)(O)NP(=O)(O)O)[C@@H](O)[C@H]1O [AMP-PNP]
Ki [2]: 471 ± 169 µM

AmgK (N-acetylmuramic acid/N-acetylglucosamine kinase) (Pseudomonas aeruginosa PAO1)
Km [3]: 70 ± 12 µM
